Sampled rows, rich in hits. Any-hit rate of the full collection: about 4.3%.
SR-BI HDL uptake = inhibitors of SR-BI mediated HDL lipid uptake, primary screen, ldlA[mSR-BI] cells, fluorescence, single point; actives 0.96% (n = 320,000); ldlA[mSR-BI] CHO cells, DiI-HDL uptake fluorescence, 3 h; AID 488896, 2010; Scavenger receptor class B member 1 (Mus musculus), Q61009; inhibition, % at 12.5 µM;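 active = mean replicate inhibition of at least 70% and a set share of replicates each scoring 70 or more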;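 note: 0% = median of neutral control wells and 100% = median of positive control wells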
SR-BI DiI-HDL act = activators of SR-BI mediated DiI-HDL uptake, primary screen, ldlA[mSR-BI] CHO cells, DiI fluorescence; 3 h; 100 = double the neutral-control signal; activation, % at 12.5 µM; actives 0.096% (n = 320,000);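 active = mean replicate activation of at least 60% and every replicate at or above 60%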;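 note: 0% = median plate neutral-control signal and 100% = twice that signal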
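Test system: SR-BI-overexpressing, LDLR-lacking CHO cells. Measured by: DiI fluorescence, bottom read. Medium: Ham's F12 with 0.5% BSA, HEPES 25 mM, pH 7.4. Timing: 3 h uptake period with compound, 37 °C.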
CR mimetic SO = reduction of superoxide in aged yeast, primary screen, HTS; S. cerevisiae aged cells, superoxide DHE fluorescence; hits give low values; superoxide response (% of plate mean), % at 10 µM; actives 0.18% (n = 330,000); AID 2690, 2010;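 active = superoxide response under a set limit, about three screen SD below normal, cut at about 65% in these data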;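 note: yeast aged for seven days with compound at 30 °C before DHE staining; 100% = average MFI of all compound-treated wells on the plate with controls excluded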
Lipid droplet = inhibitors of hepatocyte lipid droplet formation, primary screen, imaging, high-throughput imaging, BODIPY stain; AML12 mouse hepatocytes, oleate lipid droplets; inhibition, % at 6.5 µM; actives 0.4% (n = 240,000);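 active = lipid droplet intensity inhibited by at least 50%, with more than 500 cells counted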
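System: AML12 hepatocytes (mouse). Probe or stimulus: oleic acid at 100 µM to induce lipid droplet formation. Times: overnight treatment with compound plus oleate. Detection: Image-based BODIPY and DAPI two-channel analysis. Evaluation: percent inhibition of filter-corrected integrated lipid droplet intensity per well.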
AHR act = AHR activators, primary screen, cell-based, luminescence, luciferase reporter, human | AHR-responsive luciferase reporter cells | actives 2.5% (n = 320,000) | Aryl hydrocarbon receptor (Homo sapiens), P35869 | activation, % at 5 µM; in the data active = activation above about 47%;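 note: 0% = vehicle wells and 100% = reference agonist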
SMARCA2 act = SMARCA2 (BRM) function activators, primary screen, cell-based, luminescence, high throughput; MG213 cells, MMTV-luciferase reporter, dexamethasone, overnight; activation, % at 9.1 µM; actives 1% (n = 370,000); in the data active = activation above about 7.8%;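 note: 0% = vehicle wells and 100% = reference activator wells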
* hit, by the source's call.

Screening O=C(CC1CCCC1)N1CC[C@H]2[C@H](CCCN2Cc2ccc(F)cc2)C1 returned SMARCA2 act 1.
CCCCCCCCN1C(=O)N2Cc3ccccc3C2CS1(=O)=O (configuration not stated) was read as SMARCA2 act -1.
O=C(NC1CCCC1)[C@@H]1CCCN1C(=O)[C@@H](NC(=O)N1CCOCC1)C1CCCCC1 was read as SMARCA2 act -2.
`CCOc1ccccc1NC(=O)c1cc(-c2ccccn2)nc2ccccc12` gave SR-BI HDL uptake 75*, SR-BI DiI-HDL act -75, CR mimetic SO 96, AHR act 71* and SMARCA2 act -2.
Screening CCOC(=O)CC[C@@H]1CC[C@]2(CCCN(C(=O)C3CCCC3)C2)O1 returned SMARCA2 act -3.
`COc1ccc(NC(=O)C2=Cc3cccc(OC)c3OC2)cc1` gave SR-BI HDL uptake 32, SR-BI DiI-HDL act -32, CR mimetic SO 115, Lipid droplet 1, AHR act 3 and SMARCA2 act 7.8*.
N#C/C(=C\c1ccc(OC(=O)c2ccc(Br)s2)cc1)c1nc2ccccc2[nH]1 was read as SR-BI HDL uptake -3, SR-BI DiI-HDL act 3, CR mimetic SO 102, Lipid droplet -10, AHR act 9 and SMARCA2 act -3.
Screening COc1ccc(OC)c2sc(NC(=O)C3CC3)nc12 returned SR-BI HDL uptake 3, SR-BI DiI-HDL act -3, CR mimetic SO 94, AHR act 75* and SMARCA2 act 4.
COc1cc(C(=O)N=c2sc3ccccc3n2C)cc(OC)c1OC was read as SR-BI HDL uptake inconclusive, SR-BI DiI-HDL act -72, CR mimetic SO 98, Lipid droplet -1, AHR act 17 and SMARCA2 act -2.
COc1cccc(C(=O)Nc2ccc3c(c2)n(C)c(=O)n3C)c1 was read as SR-BI HDL uptake 17, SR-BI DiI-HDL act -17, CR mimetic SO 107, Lipid droplet 0, AHR act 48* and SMARCA2 act 4.
Screening Cc1cc(C)n2nc(SCC(=O)N3CCc4ccccc43)nc2n1 returned SR-BI HDL uptake -8, SR-BI DiI-HDL act 8, CR mimetic SO 97, Lipid droplet -8, AHR act 38 and SMARCA2 act 2.
`CC(=O)NNc1[nH]c2c(c(=O)c1[N+](=O)[O-])c(=O)n(C)c(=O)n2C` gave SR-BI HDL uptake -68, SR-BI DiI-HDL act 68*, CR mimetic SO 93, Lipid droplet -1, AHR act 3 and SMARCA2 act -1.
Screening O=C(Nc1ccc(CN2CCOCC2)cc1)c1ccc(-c2cccc([N+](=O)[O-])c2)o1 returned SR-BI HDL uptake 72*, SR-BI DiI-HDL act -72, CR mimetic SO 118, Lipid droplet 8, AHR act -1 and SMARCA2 act -2.
Cc1c(CN(C)C)c2c(n1C)C(=O)c1ccc(Br)cc1-2 was read as SR-BI HDL uptake -9, SR-BI DiI-HDL act 9, CR mimetic SO 101, AHR act 71* and SMARCA2 act 7.
`Cn1nc(C(F)(F)F)c2cc(C(=O)Nc3ccc(Cl)cc3)sc21` gave SR-BI HDL uptake 83*, SR-BI DiI-HDL act -83, CR mimetic SO 141, AHR act 64* and SMARCA2 act 1.
Screening COc1ccc(Cl)cc1Nc1cc(C)nc2nc(C)nn12 returned SR-BI HDL uptake -3, SR-BI DiI-HDL act 3, CR mimetic SO 95, Lipid droplet -2, AHR act 71* and SMARCA2 act -1.
Screening CCc1ccc(/C(C)=N/Nc2cc(Cl)nc(C)n2)cc1 returned SR-BI HDL uptake 79*, SR-BI DiI-HDL act -79, CR mimetic SO 101, AHR act 15 and SMARCA2 act -1.
For COc1ccc2ccccc2c1C=NNC(=O)CN1CCN(Cc2ccccc2)CC1 the results were SMARCA2 act -5.
Screening Cc1ccc(NC2CCCN(C(=O)c3cccnc3)C2)cc1C (configuration not stated) returned SR-BI HDL uptake -12, SR-BI DiI-HDL act 12, CR mimetic SO 103, Lipid droplet 27, AHR act 48* and SMARCA2 act -3.
`CCNC(=O)N(C)[C@H]1C[C@H]2c3[nH]c4c(-c5cccc(C)c5)cccc4c3CCN2C[C@H]1[C@H](C)O` gave SMARCA2 act -5.
For Cc1nc2ccc(S(=O)(=O)Nc3ccc(-c4nc5cccnc5s4)cc3)cc2s1 the results were SR-BI HDL uptake -22, SR-BI DiI-HDL act 22, CR mimetic SO 124, Lipid droplet 10, AHR act 69* and SMARCA2 act 0.
Screening Cc1ccc(C(=O)NN=Cc2ccc3c(c2)OCO3)cc1 returned SR-BI HDL uptake 14, SR-BI DiI-HDL act -14 and SMARCA2 act 4.
Screening COc1ccc(C(=O)Nc2ccc3[nH]ccc3c2)cc1 returned SR-BI HDL uptake 19, SR-BI DiI-HDL act -19, CR mimetic SO 100, AHR act -7 and SMARCA2 act 5.
O=C(O)C1CN(c2ncccc2[N+](=O)[O-])C1 was read as SR-BI HDL uptake -35, SR-BI DiI-HDL act 35, CR mimetic SO 98, Lipid droplet 2, AHR act -2 and SMARCA2 act -2.
COc1ccccc1/C=N/NC(=O)c1[nH]c(C)c(C(=O)N/N=C/c2ccccc2OC)c1C was read as SR-BI HDL uptake 83*, SR-BI DiI-HDL act -83, CR mimetic SO 77, Lipid droplet 0, AHR act 15 and SMARCA2 act -2.
For CN(C)c1ccc(C(CNC(=O)c2ccc(C#N)cc2)c2c[nH]c3ccccc23)cc1 (configuration not stated) the results were SR-BI HDL uptake 54, SR-BI DiI-HDL act -54, CR mimetic SO 93, Lipid droplet -7, AHR act 17 and SMARCA2 act -4.
Screening O=C(CSc1nnc(-c2ccc3c(c2)OCO3)o1)Nc1ncc(Cl)cc1Cl returned SR-BI HDL uptake 18, SR-BI DiI-HDL act -18, CR mimetic SO 110, Lipid droplet 3, AHR act 133* and SMARCA2 act -1.
For COc1cccc(/C=N/NC(=O)c2cc3c(OC)cccc3[nH]2)c1O the results were SR-BI HDL uptake 103*, SR-BI DiI-HDL act -103, CR mimetic SO 99, Lipid droplet 0, AHR act 1 and SMARCA2 act -3.
For COC(=O)c1cc2c(c3c4cc(OC)ccc4n(S(=O)(=O)c4ccc(F)cc4)c13)C(=O)N(C)C2 the results were SMARCA2 act -6.
